Measurements collected from several papers.
Compare with care: the assays were run in different laboratories.
Target: Serine/threonine-protein kinase 24 (STK24, Homo sapiens, UniProt Q9Y6E0)

Compound | effect on | mode | technique | cell line | tested at | quantity | result
Cc1cc(NC(=O)c2cccc3cc(-c4cccc5[nH]nc(N)c45)ccc23)ccc1F | enzyme activity | inhibitor | – | – | 0.1 µM | activity vs control | 116%
O=C(N[C@H]1CCCCC/C=C\C2C[C@@]2(C(=O)O)NC(=O)[C@@H]2C[C@@H](Oc3ccncc3)CN2C1=O)OC1CCCC1 (stereo partly drawn) | binding | – | competition with immobilised ligand | – | 1 µM | remaining binding | 81%
COc1cc2ncnc(Nc3ccc(Oc4ccccc4)c(C)c3C)c2cc1OC | enzyme activity | inhibitor | – | – | 1 µM | inhibition | 10%
Cn1c2c(c3ccc(Cl)c(Cl)c31)C(C#N)C1(CCCC1)NC2=O (stereo not drawn) | thermal stability | – | DSF | – | 10 µM | ΔTm | 0.8 °C
O=C(Nc1cnn(-c2csc(C(=O)NC3COC3)c2)c1)Nc1ccccc1Cl | enzyme activity | inhibitor | – | – | 5 µM | remaining activity | 113%
CC(C)(C)c1nc(-c2cccc(NS(=O)(=O)c3c(F)cccc3F)c2F)c(-c2ccnc(N)n2)s1 | enzyme activity | inhibitor | radiometric | – | 1 µM | remaining activity | 14%
COc1cc2ncnc(Nc3ccc(F)c(Cl)c3)c2cc1OCCCN1CCOCC1 | cell-free assay | – | – | – | 0.5 µM | remaining signal | 102%
Cc1sc(C(=O)NC2COC2)cc1-n1cc(NC(=O)Nc2c(F)cccc2Cl)cn1 | enzyme activity | inhibitor | – | – | 10 µM | remaining activity | 67.3%
C[C@@H]1CN(c2cc(-c3nn(C)c4ccc(OC5(C)CC5)cc34)ncn2)C[C@H](C)O1 | cell-free assay | – | competition with immobilised ligand | – | 1 µM | remaining binding | 79%
CCCCNc1ncc2c(-c3ccc(F)cc3)nn(C[C@H]3CC[C@H](N)CC3)c2n1 | target engagement in cells | inhibitor | chemoproteomics | – | 20 mM | inhibition | 8.3%
COc1cc(/C=C/C(=O)CC(=O)/C=C/c2ccc(O)c(OC)c2)ccc1O | enzyme activity | inhibitor | – | – | 1 µM | activity vs control | 91%
COc1cc(Nc2c(C#N)cnc3cc(OCCCN4CCN(C)CC4)c(OC)cc23)c(Cl)cc1Cl | cell-free assay | – | – | – | 0.5 µM | remaining signal | 11%
Cn1c2c(Cl)c(Cl)ccc2c2cc(N)[nH]c(=O)c21 | thermal stability | – | DSF | – | 10 µM | ΔTm | 0.6 °C
CN(C)c1ncnc(-c2ccc3nc(Nc4cc(CN5CCN(C(=O)CC(F)(F)F)CC5)ccn4)[nH]c3c2)c1Cl | cell-free assay | – | competition with immobilised ligand | – | 1 µM | remaining binding | 90%
Cc1ccc(Nc2nccc(N(C)c3ccc4c(C)n(C)nc4c3)n2)cc1S(N)(=O)=O | enzyme activity | inhibitor | – | – | 0.3 µM | inhibition | -5%
CN1CCC2(CC1)NC(=O)c1c(c3ccc(Cl)c(Cl)c3n1C)C2C#N (racemic) | thermal stability | – | DSF | – | 10 µM | ΔTm | -0.6 °C
Oc1ccc(-c2nc(-c3ccncc3)c(-c3ccc(F)cc3)[nH]2)cc1 | cell-free assay | – | – | – | 0.5 µM | remaining signal | 95.2%

Compound | effect on | mode | technique | cell line | tested at | quantity | result
N#CC1(c2ccccn2)CCN(Cc2cc(C(=O)N3CCCC3)c(=O)n3ccccc23)CC1 | cell-free assay | – | competition with immobilised ligand | – | 1 µM | remaining binding | 87%
Cn1c2c(c3ccc(Cl)c(Cl)c31)C(C#N)C1(CCNCC1)NC2=O (racemic) | thermal stability | – | DSF | – | 10 µM | ΔTm | -0.7 °C
CCN(CC)CCNC(=O)c1c(C)[nH]c(/C=C2\C(=O)Nc3ccc(F)cc32)c1C | cell-free assay | – | – | – | 0.5 µM | remaining signal | 39.7%
CC/C(=N\NC(=O)NCc1cccc(O)c1)c1ccc(O)c(C)c1O | enzyme activity | inhibitor | – | – | 0.1 µM | inhibition | 4.3%
CCCS(=O)(=O)Nc1ccc(F)c(C(=O)c2c[nH]c3ncc(-c4ccc(Cl)cc4)cc23)c1F | enzyme activity | inhibitor | – | – | 1 µM | inhibition | < 20%
CN1CC(Oc2cnc(C#N)cc2-c2ccn3nc(NC(=O)C4CC4)cc3c2)C1 | enzyme activity | inhibitor | – | – | 1 µM | inhibition | 6%
C[C@H](NC(=O)c1cnc2n1[C@](C)(Cc1ccc(C#N)cc1)C(=O)N2c1cc(Cl)c(F)c(Cl)c1)C(=O)NC1(c2ccccn2)CC1 | cell-free assay | – | competition with immobilised ligand | – | 1 µM | remaining binding | 100%
CCN1CCN(Cc2ccc(NC(=O)c3ccc(C)c(Oc4ccnc5[nH]ccc45)c3)cc2C(F)(F)F)CC1 | target engagement in cells | inhibitor | chemoproteomics | A-375 | 50 nM | inhibition | -10.7%
NS(=O)(=O)c1cc(NC(=O)C2(c3ccccc3Cl)CC2)ccc1Oc1cccc(Cl)c1 | cell-free assay | – | competition with immobilised ligand | – | 1 µM | remaining binding | 93%
Cn1cncc1C1=CN(c2ncnc3[nH]cnc23)CCS1 | enzyme activity | inhibitor | radiometric | – | 50 nM | inhibition | 13.2%
CC1=C(C#N)C(c2ccc3c(c2)c(NC(=O)c2ccccc2C)nn3C)C(C#N)=C(C)N1 | cell-free assay | – | competition with immobilised ligand | – | 1 µM | remaining binding | 100%
CC(C)(O)[C@H]1CC[C@H](Nc2ccc3ncc(-c4cccc(C(F)(F)F)c4)n3n2)CC1 | enzyme activity | inhibitor | – | – | 1 µM | remaining activity | 96.1%
Nc1c(C(=O)NCc2ccc(C(=O)NCCCC3CCCCC3)cc2)cnn1-c1ccccc1 | cell-free assay | – | competition with immobilised ligand | – | 0.1 µM | remaining binding | 91%
CNC(=O)c1cc(Oc2ccc(NC(=O)Nc3ccc(Cl)c(C(F)(F)F)c3)cc2)ccn1 | enzyme activity | inhibitor | – | – | 0.3 µM | inhibition | -9%
COc1cc(Cl)c(C(=O)N[C@@H](CN[C@H]2CC[C@@H](N)CC2)Cc2ccc(C#N)cc2)cc1-c1ccc(CN[C@H](C)c2ccc(C)cc2)o1 | enzyme activity | inhibitor | – | – | 1 µM | remaining activity | 96%
CCN1CCN(Cc2ccc(NC(=O)c3ccc(C)c(/C=C/c4cnc5[nH]ccc5c4OC)c3)cc2C(F)(F)F)CC1 | target engagement in cells | inhibitor | chemoproteomics | A-375 | 0.5 µM | inhibition | -36.9%
